# Tests used:
# RS4;11 cells = experiment: Apoptosis, Annexin V FITC / propidium iodide flow cytometry; format: cell-based, human; conditions: RS4;11, 5 μM, 72 h; DMSO 11.7%
# CEM cells = experiment: as above; format: cell-based, human; conditions: 5 μM, 72 h, DMSO 7.3%
# ROCK-I = ROCK-I (Homo sapiens, UniProt Q13464); experiment: Kinase activity screening; format: biochemical; conditions: FX-9 at 2.5 μM, ATP at Km (70 μM)
# Procedure, shortened: (§1)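 Radiometric kinase-panel screen of 58 human kinases, measuring substrate phosphorylation. […] Activity is given as % of the mean positive-control kinase activity (100%). Below 30% counts as a strong hit, 30–70% as a partial hit, and above 70% as no hit.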
# NEK2 = NEK2 (Homo sapiens, UniProt P51955); experiment: Kinase activity screening; format: biochemical; conditions: FX-9 at 2.5 μM, ATP at Km (120 μM)
# Procedure, shortened: (§2)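 Radiometric substrate-phosphorylation screen covering a panel of 58 human kinases run by a contract service. […] Activity is given as a percentage of mean activity in positive control samples (100%). Values <30% were scored strong hits, 30–70% partial hits and >70% no hit.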
# Aurora-A = Aurora-A (Homo sapiens, UniProt O14965); experiment: Kinase activity screening; format: biochemical; conditions: FX-9 at 2.5 μM, ATP at Km (15 μM)
# Procedure, shortened: as §2
# B- and T-ALL cells = experiment: Proliferation, viable cell count by trypan blue exclusion; format: cell-based; conditions: Homo sapiens, read-out: IC50 values against B- and T-ALL cells
# Procedure, shortened: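 Human B-ALL (SEM, RS4;11) and T-ALL (Jurkat, CEM) lines were grown with 10% heat-inactivated FBS and penicillin/streptomycin at 37°C, 5% CO2. Cells took test compound at 0.1–5.0 μM (methods: 0.5–5.0 μM) or DMSO for up to 72 h. Viable cells were counted by trypan blue exclusion and expressed relative to control (100%). IC50 came from three separate experiments, each in triplicate.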
# mTOR = mTOR (Homo sapiens, UniProt P42345); experiment: Kinase activity screening; format: biochemical; conditions: FX-9 at 2.5 μM, ATP at Km (70 μM)
# Procedure, shortened: as §1
# Abl = Abl (Homo sapiens, UniProt P00519); experiment: Kinase activity screening; format: biochemical; conditions: FX-9 at 2.5 μM, ATP at Km (45 μM)
# Procedure, shortened: as §2
# DRAK1 = DRAK1 (Homo sapiens, UniProt Q9UEE5); experiment: Kinase activity screening; format: biochemical; conditions: FX-9 at 2.5 μM, ATP at Km (10 μM)
# Procedure, shortened: as §2
# recombinant human CK2α1 = recombinant human CK2α1 (Homo sapiens, UniProt P68400); experiment: CK2 kinase activity assay; format: biochemical; conditions: 60 min
# Procedure, shortened: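 Recombinant human CK2α1 (50 ng) was incubated with 2.5 μg CK2α1 substrate, 10 μM ATP, and test compound, reference inhibitor or DMSO for 60 min at room temperature. ADP-Glo reagent stopped the reaction and depleted remaining ATP. Detection reagent then converted ADP to ATP for luciferase/luciferin luminescence, which tracks the ADP formed as the measure of kinase activity.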
# PI3 Kinase (p110d/p85a) = PI3 Kinase (p110d/p85a) (Homo sapiens, UniProt O00329); experiment: Kinase activity screening; format: biochemical; conditions: FX-9 at 2.5 μM, ATP at Km (200 μM)
# Procedure, shortened: as §2
# MAPKAP-K2 = MAPKAP-K2 (Homo sapiens, UniProt P49137); experiment: Kinase activity screening; format: biochemical; conditions: FX-9 at 2.5 μM, ATP at Km (90 μM)
# Procedure, shortened: as §2
# CDK2/cyclinA = CDK2/cyclinA (Homo sapiens, UniProt P24941); experiment: Kinase activity screening; format: biochemical; conditions: FX-9 at 2.5 μM, ATP at Km (45 μM)
# Procedure, shortened: as §2
# cleaved caspase 3 = experiment: Western blot, SEM cells; format: cell-based, human; conditions: 2.5 μM and 5.0 μM, 48 h
# Procedure, shortened: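 SEM and RS4;11 cells were exposed to 2.5 or 5.0 μM test compound, or DMSO, for 48 h. Lysates of 1–5×10^6 cells were made in RIPA buffer with sonication. Cleaved caspase 3 was detected by western blot on PVDF with near-infrared imaging, using GAPDH as loading control.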
# CDK7/cyclinH/MAT1 = CDK7/cyclinH/MAT1 (Homo sapiens, UniProt P50613); experiment: Kinase activity screening; format: biochemical; conditions: FX-9 at 2.5 μM, ATP at Km (90 μM)
# Procedure, shortened: as §2
# PI3 Kinase (p110b/p85a) = PI3 Kinase (p110b/p85a) (Homo sapiens, UniProt P42338); experiment: Kinase activity screening; format: biochemical; conditions: FX-9 at 2.5 μM, ATP at Km (200 μM)
# Procedure, shortened: as §2
# PDGFRβ = PDGFRβ (Homo sapiens, UniProt P09619); experiment: Kinase activity screening; format: biochemical; conditions: FX-9 at 2.5 μM, ATP at Km (200 μM)
# Procedure, shortened: as §2
# Rsk1 = Rsk1 (Homo sapiens, UniProt Q15418); experiment: Kinase activity screening; format: biochemical; conditions: FX-9 at 2.5 μM, ATP at Km (45 μM)
# Procedure, shortened: as §1
# Jurkat cells = experiment: WST-1 metabolic activity assay; format: cell-based; conditions: Homo sapiens, 72 h, read-out: metabolic activity
# Procedure, shortened: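 Test compound came from a 10 mM DMSO stock. Cells were seeded at 5×10^4/well in triplicate with 5 or 10 μM final compound; controls got matched DMSO. After 72 h at 37°C, 5% CO2, WST-1 was added for a further 3 h. Absorbance was read at 450 nm (reference 620 nm), and metabolic activity given as % of DMSO control.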
# Rse = Rse (Homo sapiens, UniProt Q06418); experiment: Kinase activity screening; format: biochemical; conditions: FX-9 at 2.5 μM, ATP at Km (45 μM)
# Procedure, shortened: as §1
# AMPKα1 = AMPKα1 (Homo sapiens, UniProt Q13131); experiment: Kinase activity screening; format: biochemical; conditions: FX-9 at 2.5 μM, ATP at Km (45 μM)
# Procedure, shortened: as §2
# MEK1 = MEK1 (Homo sapiens, UniProt Q02750); experiment: Kinase activity screening; format: biochemical; conditions: FX-9 at 2.5 μM, ATP at Km (10 μM)
# Procedure, shortened: as §2
# IRAK4 = IRAK4 (Homo sapiens, UniProt Q9NWZ3); experiment: Kinase activity screening; format: biochemical; conditions: FX-9 at 2.5 μM, ATP at Km (200 μM)
# Procedure, shortened: as §2
# Fyn = Fyn (Homo sapiens, UniProt P06241); experiment: Kinase activity screening; format: biochemical; conditions: FX-9 at 2.5 μM, ATP at Km (70 μM)
# Procedure, shortened: as §2
# IKKα = IKKα (Homo sapiens, UniProt O15111); experiment: Kinase activity screening; format: biochemical; conditions: FX-9 at 2.5 μM, ATP at Km (10 μM)
# Procedure, shortened: as §2
# LOK = LOK (Homo sapiens, UniProt O94804); experiment: Kinase activity screening; format: biochemical; conditions: FX-9 at 2.5 μM, ATP at Km (120 μM)
# Procedure, shortened: as §2
# CK2α2 = CK2α2 (Homo sapiens, UniProt P19784); experiment: Kinase activity screening; format: biochemical; conditions: FX-9 at 2.5 μM, ATP at Km (10 μM)
# Procedure, shortened: as §2
# Lyn = Lyn (Homo sapiens, UniProt P07948); experiment: Kinase activity screening; format: biochemical; conditions: FX-9 at 2.5 μM, ATP at Km (70 μM)
# Procedure, shortened: as §2
# Sequence of recombinant human CK2α1 (P68400 whole entry): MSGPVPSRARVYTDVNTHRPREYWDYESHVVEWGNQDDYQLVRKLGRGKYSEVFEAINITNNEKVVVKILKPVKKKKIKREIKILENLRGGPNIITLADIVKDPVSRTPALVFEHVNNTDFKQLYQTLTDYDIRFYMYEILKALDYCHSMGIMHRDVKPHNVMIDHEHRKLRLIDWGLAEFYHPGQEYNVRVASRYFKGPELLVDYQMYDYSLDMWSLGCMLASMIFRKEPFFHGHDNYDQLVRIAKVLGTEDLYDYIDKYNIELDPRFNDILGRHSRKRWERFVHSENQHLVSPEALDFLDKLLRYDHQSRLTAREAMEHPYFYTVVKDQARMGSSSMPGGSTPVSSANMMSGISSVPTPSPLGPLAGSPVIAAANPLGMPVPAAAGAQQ
# Sequence of CDK7/cyclinH/MAT1 (P50613 whole entry): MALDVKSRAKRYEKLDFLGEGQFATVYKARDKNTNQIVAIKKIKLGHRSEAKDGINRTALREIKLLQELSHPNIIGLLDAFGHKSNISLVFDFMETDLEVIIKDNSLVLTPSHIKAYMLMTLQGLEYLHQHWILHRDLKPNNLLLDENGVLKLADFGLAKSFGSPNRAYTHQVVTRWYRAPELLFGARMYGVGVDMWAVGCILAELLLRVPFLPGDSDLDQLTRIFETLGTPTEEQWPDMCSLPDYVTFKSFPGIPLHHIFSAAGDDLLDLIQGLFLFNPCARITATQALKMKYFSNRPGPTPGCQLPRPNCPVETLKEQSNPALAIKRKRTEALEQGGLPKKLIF
# Sequence of CDK7/cyclinH/MAT1 (P51946 whole entry partner): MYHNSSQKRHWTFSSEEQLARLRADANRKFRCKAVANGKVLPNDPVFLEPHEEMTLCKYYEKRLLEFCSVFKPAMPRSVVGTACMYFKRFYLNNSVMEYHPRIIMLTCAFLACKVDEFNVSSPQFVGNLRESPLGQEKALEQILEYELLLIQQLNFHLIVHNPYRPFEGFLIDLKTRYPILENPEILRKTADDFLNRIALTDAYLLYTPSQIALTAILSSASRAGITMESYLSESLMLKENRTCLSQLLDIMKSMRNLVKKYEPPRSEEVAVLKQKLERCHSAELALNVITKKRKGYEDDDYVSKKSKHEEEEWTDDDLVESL
# Sequence of CDK7/cyclinH/MAT1 (P51948 whole entry partner): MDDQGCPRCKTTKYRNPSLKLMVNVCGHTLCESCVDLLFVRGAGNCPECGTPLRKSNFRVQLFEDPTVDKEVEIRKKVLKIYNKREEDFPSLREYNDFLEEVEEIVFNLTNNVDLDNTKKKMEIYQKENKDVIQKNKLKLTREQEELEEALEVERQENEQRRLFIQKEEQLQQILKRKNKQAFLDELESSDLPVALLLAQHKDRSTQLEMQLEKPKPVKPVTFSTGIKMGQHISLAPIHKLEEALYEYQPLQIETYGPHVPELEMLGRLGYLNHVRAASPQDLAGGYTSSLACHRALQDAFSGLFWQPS
# Sequence of IKKα (O15111 whole entry): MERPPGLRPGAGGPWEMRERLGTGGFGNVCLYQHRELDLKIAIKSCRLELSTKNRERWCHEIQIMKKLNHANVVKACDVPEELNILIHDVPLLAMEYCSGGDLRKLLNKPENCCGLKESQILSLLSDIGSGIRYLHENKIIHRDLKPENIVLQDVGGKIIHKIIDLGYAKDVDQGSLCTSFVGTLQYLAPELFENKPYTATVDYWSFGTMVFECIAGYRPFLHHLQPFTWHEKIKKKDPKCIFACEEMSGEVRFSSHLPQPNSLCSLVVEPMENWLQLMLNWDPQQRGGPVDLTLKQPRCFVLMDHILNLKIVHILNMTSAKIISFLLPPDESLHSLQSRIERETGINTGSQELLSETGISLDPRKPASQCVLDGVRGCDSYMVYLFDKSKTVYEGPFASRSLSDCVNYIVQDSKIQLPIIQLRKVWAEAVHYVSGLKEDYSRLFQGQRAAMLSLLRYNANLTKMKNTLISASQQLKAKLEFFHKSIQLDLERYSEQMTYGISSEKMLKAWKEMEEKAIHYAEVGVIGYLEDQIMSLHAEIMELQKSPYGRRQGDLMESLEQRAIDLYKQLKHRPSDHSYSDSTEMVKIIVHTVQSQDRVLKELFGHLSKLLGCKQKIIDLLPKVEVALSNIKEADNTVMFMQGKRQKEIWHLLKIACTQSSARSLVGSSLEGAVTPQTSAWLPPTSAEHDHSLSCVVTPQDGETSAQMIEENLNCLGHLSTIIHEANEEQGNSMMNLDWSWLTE
# Sequence of MEK1 (Q02750 whole entry): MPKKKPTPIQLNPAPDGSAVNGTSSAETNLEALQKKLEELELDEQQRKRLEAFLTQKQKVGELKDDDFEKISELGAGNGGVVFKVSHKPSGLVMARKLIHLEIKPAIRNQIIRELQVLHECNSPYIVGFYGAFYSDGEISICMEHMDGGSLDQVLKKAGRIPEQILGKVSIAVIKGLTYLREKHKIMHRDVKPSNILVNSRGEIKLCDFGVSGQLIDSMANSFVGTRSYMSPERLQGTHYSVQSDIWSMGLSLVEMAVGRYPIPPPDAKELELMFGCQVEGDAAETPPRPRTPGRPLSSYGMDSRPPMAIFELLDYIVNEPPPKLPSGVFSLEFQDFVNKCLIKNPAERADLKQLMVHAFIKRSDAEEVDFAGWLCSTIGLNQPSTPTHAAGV
# Sequence of Rsk1 (Q15418 whole entry): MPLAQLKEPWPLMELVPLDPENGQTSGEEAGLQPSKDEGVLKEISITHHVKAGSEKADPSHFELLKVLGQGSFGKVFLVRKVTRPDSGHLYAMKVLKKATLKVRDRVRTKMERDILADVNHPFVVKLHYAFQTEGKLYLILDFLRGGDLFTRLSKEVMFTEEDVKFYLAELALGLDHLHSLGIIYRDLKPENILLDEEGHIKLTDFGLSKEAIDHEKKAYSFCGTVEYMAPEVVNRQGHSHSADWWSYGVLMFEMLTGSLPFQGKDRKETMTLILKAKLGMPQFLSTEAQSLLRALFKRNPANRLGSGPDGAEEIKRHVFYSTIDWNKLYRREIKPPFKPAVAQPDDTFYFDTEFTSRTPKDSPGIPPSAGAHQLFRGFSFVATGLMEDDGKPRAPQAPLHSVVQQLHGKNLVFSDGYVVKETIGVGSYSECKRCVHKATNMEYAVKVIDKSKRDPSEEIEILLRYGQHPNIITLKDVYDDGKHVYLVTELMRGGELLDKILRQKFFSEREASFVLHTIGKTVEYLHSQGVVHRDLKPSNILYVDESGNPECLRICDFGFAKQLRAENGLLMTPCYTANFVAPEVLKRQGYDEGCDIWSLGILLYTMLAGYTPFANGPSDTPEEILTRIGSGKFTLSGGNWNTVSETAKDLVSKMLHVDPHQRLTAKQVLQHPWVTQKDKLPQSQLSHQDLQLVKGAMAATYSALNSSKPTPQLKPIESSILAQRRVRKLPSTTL
# Sequence of NEK2 (P51955 whole entry): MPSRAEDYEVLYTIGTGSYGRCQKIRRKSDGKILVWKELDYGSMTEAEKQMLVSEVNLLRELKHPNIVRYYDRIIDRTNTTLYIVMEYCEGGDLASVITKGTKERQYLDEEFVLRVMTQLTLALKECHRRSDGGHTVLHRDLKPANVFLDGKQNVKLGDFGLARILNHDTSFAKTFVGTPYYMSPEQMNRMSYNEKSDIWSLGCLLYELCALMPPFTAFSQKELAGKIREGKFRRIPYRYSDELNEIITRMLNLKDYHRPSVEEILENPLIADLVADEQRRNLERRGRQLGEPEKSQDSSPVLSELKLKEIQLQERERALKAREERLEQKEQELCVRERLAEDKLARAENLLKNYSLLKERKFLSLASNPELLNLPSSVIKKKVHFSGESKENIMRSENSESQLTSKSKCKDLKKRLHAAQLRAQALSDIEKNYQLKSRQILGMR
# Sequence of Rse (Q06418 41-890): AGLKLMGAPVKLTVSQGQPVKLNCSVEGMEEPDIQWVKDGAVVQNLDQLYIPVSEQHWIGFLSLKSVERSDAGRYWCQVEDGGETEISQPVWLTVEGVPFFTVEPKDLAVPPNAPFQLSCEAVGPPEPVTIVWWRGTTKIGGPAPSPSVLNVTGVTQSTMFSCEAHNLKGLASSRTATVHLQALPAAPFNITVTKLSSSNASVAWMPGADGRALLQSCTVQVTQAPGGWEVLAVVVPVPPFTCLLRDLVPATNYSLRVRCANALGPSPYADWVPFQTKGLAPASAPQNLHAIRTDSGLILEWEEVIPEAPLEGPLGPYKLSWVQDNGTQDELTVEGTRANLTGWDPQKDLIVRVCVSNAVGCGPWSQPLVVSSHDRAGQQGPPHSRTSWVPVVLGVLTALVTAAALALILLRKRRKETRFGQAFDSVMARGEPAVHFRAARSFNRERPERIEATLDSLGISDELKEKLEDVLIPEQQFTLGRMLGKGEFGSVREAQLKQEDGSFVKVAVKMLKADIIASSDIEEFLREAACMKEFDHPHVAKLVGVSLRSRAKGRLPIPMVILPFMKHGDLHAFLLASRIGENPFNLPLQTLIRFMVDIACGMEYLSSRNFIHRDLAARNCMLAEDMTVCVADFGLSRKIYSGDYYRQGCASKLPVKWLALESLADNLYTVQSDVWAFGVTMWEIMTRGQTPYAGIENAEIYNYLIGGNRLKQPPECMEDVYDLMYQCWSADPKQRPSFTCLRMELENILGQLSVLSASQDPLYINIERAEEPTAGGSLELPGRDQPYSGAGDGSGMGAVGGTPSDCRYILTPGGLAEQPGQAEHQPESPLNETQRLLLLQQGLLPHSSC
# Sequence of Aurora-A (O14965 whole entry): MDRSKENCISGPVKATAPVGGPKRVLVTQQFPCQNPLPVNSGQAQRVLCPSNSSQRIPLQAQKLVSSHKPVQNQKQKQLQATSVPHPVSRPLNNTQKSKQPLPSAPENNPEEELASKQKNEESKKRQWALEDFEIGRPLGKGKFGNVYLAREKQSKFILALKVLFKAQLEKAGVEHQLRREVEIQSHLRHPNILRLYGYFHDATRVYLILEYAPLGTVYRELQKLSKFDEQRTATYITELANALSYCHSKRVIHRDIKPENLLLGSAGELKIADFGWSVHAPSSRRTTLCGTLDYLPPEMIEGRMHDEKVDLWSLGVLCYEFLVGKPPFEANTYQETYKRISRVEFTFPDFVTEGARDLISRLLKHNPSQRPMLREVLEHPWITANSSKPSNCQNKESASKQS
structure (smiles),measurement,setting,value
"Cc1ccc(-c2cc3ccccc3c(N)n2)cc1 [FX-9, 3-(p-Tolyl)isoquinolin-1-amine]",Apoptosis (total of early apoptotic and late apoptotic and necrotic cells),RS4;11 cells,84.6%
same,Apoptosis (total of early apoptotic and late apoptotic and necrotic cells),CEM cells,90.4%
same,Kinase activity (% control),ROCK-I,93 % control
same,Kinase activity (% control),NEK2,106 % control
same,Kinase activity (% control),Aurora-A,92 % control
same,IC50,B- and T-ALL cells,0.54 to 1.94 µM
same,Kinase activity (% control),mTOR,100 % control
same,Kinase activity (% control),Abl,96 % control
same,Kinase activity (% control),DRAK1,81 % control
same,CK2 enzyme activity,"recombinant human CK2α1; 10 μM FX-9, 10 μM ATP",not changed significantly
same,CK2 enzyme activity,"recombinant human CK2α1; increasing concentrations, 10 μM ATP",No changes of CK2 enzyme activity
same,Kinase activity (% control),PI3 Kinase (p110d/p85a),100 % control
same,Kinase activity (% control),MAPKAP-K2,87 % control
same,Kinase activity (% control),CDK2/cyclinA,90 % control
same,cleaved caspase 3 protein (western blot),cleaved caspase 3,increased amount of cleaved caspase 3
same,Kinase activity (% control),CDK7/cyclinH/MAT1,91 % control
same,Kinase activity (% control),PI3 Kinase (p110b/p85a),97 % control
same,Kinase activity (% control),PDGFRβ,99 % control
same,Kinase activity (% control),Rsk1,95 % control
same,viability at 5 µM,Jurkat cells,10.4%
same,viability at 10 µM,Jurkat cells,13.6%
same,Kinase activity (% control),Rse,92 % control
same,Kinase activity (% control),AMPKα1,98 % control
same,Kinase activity (% control),MEK1,90 % control
same,Kinase activity (% control),IRAK4,95 % control
same,Kinase activity (% control),Fyn,97 % control
same,Kinase activity (% control),IKKα,91 % control
same,Kinase activity (% control),LOK,101 % control
same,Kinase activity (% control),CK2α2,95 % control
same,Kinase activity (% control),Lyn,87 % control
